Source: ChEMBL document CHEMBL1126688, “Interphenylene 7-oxabicyclo[2.2.1]heptane oxazoles. Highly potent, selective, and long-acting thromboxane A2 receptor antagonists” (J Med Chem, 1993)

Legend:
Thromboxane A2 receptor = target: T1, Thromboxane A2 receptor (Homo sapiens, UniProt P21731); assay: Inhibitory binding activity against TXA2 receptor in human platelet membrane, using [3H]-SQ 29548 as the radioligand
T1 sequence (P21731 whole entry): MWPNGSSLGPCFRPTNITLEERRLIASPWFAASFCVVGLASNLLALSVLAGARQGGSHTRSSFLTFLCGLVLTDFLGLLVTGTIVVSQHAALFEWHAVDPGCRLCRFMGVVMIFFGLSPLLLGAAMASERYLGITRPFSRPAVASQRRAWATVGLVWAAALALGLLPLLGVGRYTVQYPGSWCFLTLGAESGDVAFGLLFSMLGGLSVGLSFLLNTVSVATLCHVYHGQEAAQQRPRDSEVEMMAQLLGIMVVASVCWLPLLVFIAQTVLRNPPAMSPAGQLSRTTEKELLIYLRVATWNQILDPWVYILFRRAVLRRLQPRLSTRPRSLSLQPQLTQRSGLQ
Outline: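 Competition binding of [3H]-SQ 29,548 to TxA2 receptors in human platelet membranes, measured as inhibition of specific binding. Kd (inhibition constant) was calculated from each compound's I50 value. A slope factor is also reported.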

Homo sapiens [1] = species on record: Homo sapiens; assay: Inhibitory activity against platelet aggregation, induced by arachidonic acid in human platelet rich plasma; type: functional
Outline: (§1)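 Human platelet-rich plasma. Aggregation was induced by exogenous arachidonic acid or by the TxA2 mimetic U-46,619, each at a single fixed agonist level. I50 was taken as the antagonist concentration giving 50% inhibition of aggregation.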

[2] = Partition coefficient (logP); type: physicochemical; details: octanol/water
Outline: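 log P came from reversed-phase TLC Rm values on C18 plates. Eluent was acetone in 0.5 M aqueous KBr, buffered with 0.25 N triethylammonium phosphate to pH 7.3. Values were converted with a calibration curve built from shake-flask partition coefficients (pH 7.0) of seven oxabicycloheptane compounds spanning a range of lipophilicities.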

Homo sapiens [3] = species on record: Homo sapiens; assay: Inhibitory activity against platelet aggregation, induced by U-46619 in human platelet rich plasma; type: functional; outline: as §1
Mus musculus = assay: In vivo duration of action required to prevent death in mice, after i.v. administration of U-46619 (2 mg/kg) at 0.2 mg/kg p.o.; details: po

| Compound | Kd (Thromboxane A2 receptor) [nM] | IC50 (Homo sapiens [1]; read-out: I50) [nM] | IC50 (Homo sapiens [3]; read-out: I50) [nM] | logP [2] | T50 (Mus musculus) [h] | IC50 (Homo sapiens [3]; read-out: I 50) [nM] | IC50 (Homo sapiens [1]; read-out: I 50) [nM] |
| --- | --- | --- | --- | --- | --- | --- | --- |
| CCCNC(=O)c1coc(C2C3CCC(O3)C2Cc2ccccc2CCC(=O)O)n1 (configuration not stated) | 10 | 8 | 53 | 0.4 | 2.3 | – | – |
| O=C(O)CCc1ccccc1CC1C2CCC(O2)C1c1nc(C(=O)NCCCCN2CCCCC2)co1 (configuration not stated) | 22 | 30 | 137 | 0.53 | – | – | – |
| CCCCCN(C)C(=O)c1coc(C2C3CCC(O3)C2Cc2ccccc2CCC(=O)O)n1 (configuration not stated) | 11 | 9 | – | 1 | 11.3 | – | – |
| COc1ccc(CCCCNC(=O)c2coc(C3C4CCC(O4)C3Cc3ccccc3CCC(=O)O)n2)cc1 (configuration not stated) | 0.3 | 16 | 62 | 2.49 | – | – | – |
| CC(C)NC(=O)c1coc(C2C3CCC(O3)C2Cc2ccccc2CCC(=O)O)n1 (configuration not stated) | 26 | 7 | 63 | 0.05 | 10 | – | – |
| O=C(O)CCc1ccccc1CC1C2CCC(O2)C1c1nc(/C=C/CCCCC2CCCCC2)co1 (configuration not stated) | – | 320 | 2760 | – | – | – | – |
| CCC(C)(C)NC(=O)c1coc(C2C3CCC(O3)C2Cc2ccccc2CCC(=O)O)n1 (configuration not stated) | 0.8 | 12 | 30 | 0.51 | 8.8 | – | – |
| CN(CCCCC1CCCCC1)C(=O)c1coc(C2C3CCC(O3)C2Cc2ccccc2CCC(=O)O)n1 (configuration not stated) | – | 2 | – | 3.89 | – | – | – |
| C#CCCCCCNC(=O)c1coc(C2C3CCC(O3)C2Cc2ccccc2CCC(=O)O)n1 (configuration not stated) | 4.7 | – | – | 0.87 | 11.1 | 31 | 14 |
| CC(C)(C)CCNC(=O)c1coc(C2C3CCC(O3)C2Cc2ccccc2CCC(=O)O)n1 (configuration not stated) | 2.9 | 8 | 28 | 1.23 | 13.5 | – | – |
| O=C(O)CCc1ccccc1CC1C2CCC(O2)C1c1nc(C(=O)NCCCCc2ccc(Cl)cc2)co1 (configuration not stated) | 0.2 | – | – | 3.52 | 18.6 | – | – |
| O=C(O)CCc1ccccc1CC1C2CCC(O2)C1c1nc(C(=O)NCCCCC(=O)NC2CCCCC2)co1 (configuration not stated) | 22 | 27 | 82 | 1.18 | – | – | – |
| O=C(O)CCc1ccccc1CC1C2CCC(O2)C1c1nc(C(=O)NCCc2ccccc2)co1 (configuration not stated) | 0.7 | 9 | 30 | 0.98 | 4 | – | – |
| O=C(O)Cc1cccc(CCC2C3CCC(O3)C2c2nc(C(=O)NCCCCC3CCCCC3)co2)c1 (configuration not stated) | 16.3 | 146 | – | – | – | – | – |
| O=C(O)CCc1ccccc1CC1C2CCC(O2)C1c1nc(C(=O)NCCCCc2ccc(O)cc2)co1 (configuration not stated) | 0.5 | 12 | – | 1.49 | – | – | – |
| CC(C)(C)NC(=O)c1coc(C2C3CCC(O3)C2Cc2ccccc2CCC(=O)O)n1 (configuration not stated) | 19 | 12 | 61 | -0.02 | 7.4 | – | – |
| CS(=O)(=O)c1ccc(CCCCNC(=O)c2coc(C3C4CCC(O4)C3Cc3ccccc3CCC(=O)O)n2)cc1 (configuration not stated) | – | 26 | – | 0.32 | – | – | – |
| O=C(O)Cc1cccc(CC2C3CCC(O3)C2c2nc(C(=O)NCCCCC3CCCCC3)co2)c1 (configuration not stated) | 1.2 | 12 | 34 | – | – | – | – |

Second part, led by results:

| Kd (Thromboxane A2 receptor) [nM] | IC50 (Homo sapiens [1]; read-out: I50) [nM] | IC50 (Homo sapiens [3]; read-out: I50) [nM] | Compound | logP [2] | T50 (Mus musculus) [h] | IC50 (Homo sapiens [3]; read-out: I 50) [nM] | IC50 (Homo sapiens [1]; read-out: I 50) [nM] |
| --- | --- | --- | --- | --- | --- | --- | --- |
| 0.85 | 6 | – | O=C(O)CCCc1ccccc1CC1C2CCC(O2)C1c1nc(C(=O)NCCCCC2CCCCC2)co1 (configuration not stated) | – | – | – | – |
| 19 | 14 | 97 | O=C(O)Cc1ccccc1CC1C2CCC(O2)C1c1nc(C(=O)NCCCCC2CCCCC2)co1 (configuration not stated) | – | – | – | – |
| 10.6 | 2 | 9 | O=C(O)CCc1ccccc1CC1C2CCC(O2)C1c1nc(C(=S)NCCCCC2CCCCC2)co1 (configuration not stated) | – | – | – | – |
| – | 52 | 171 | O=C(NCCCCC1CCCCC1)c1coc(C2C3CCC(O3)C2Cc2ccccc2C(=O)O)n1 (configuration not stated) | – | – | – | – |
| – | 63 | 616 | O=C(O)CCc1ccccc1CCC1C2CCC(O2)C1c1nc(C(=O)NCCCCC2CCCCC2)co1 (configuration not stated) | – | – | – | – |
| 36 | 4 | 13 | CC(C)(Cc1ccccc1CC1C2CCC(O2)C1c1nc(C(=O)NCCCCC2CCCCC2)co1)C(=O)O (configuration not stated) | – | – | – | – |
| – | 290 | – | CCOC(=O)CCc1ccccc1CC1C2CCC(O2)C1c1nc(C(=O)NCCCCC2CCCCC2)co1 (configuration not stated) | – | – | – | – |
| 3.2 | 7 | 8 | O=C(O)COc1ccccc1CC1C2CCC(O2)C1c1nc(C(=O)NCCCCC2CCCCC2)co1 (configuration not stated) | – | – | – | – |
